ChEMBL document CHEMBL3124870, “Discovery and characterization of potent thiazoles versus methicillin- and vancomycin-resistant Staphylococcus aureus” (J Med Chem, 2014)
≈ marks a conversion by molar mass, not a printed value.

How the values were obtained:
Staphylococcus aureus [1] = assay: Antibacterial activity against methicillin-resistant Staphylococcus aureus USA800 assessed as inhibition of visible growth by broth microdilution method; format: functional
Staphylococcus aureus [2] = assay: Antibacterial activity against methicillin-resistant Staphylococcus aureus USA700 assessed as inhibition of visible growth by broth microdilution method; format: functional
Staphylococcus aureus [3] = assay: Antibacterial activity against methicillin-resistant Staphylococcus aureus USA500 assessed as inhibition of visible growth by broth microdilution method; format: functional
Staphylococcus aureus [4] = assay: Antibacterial activity against methicillin-resistant Staphylococcus aureus NRS194 assessed as inhibition of visible growth by broth microdilution method; format: functional
Staphylococcus aureus [5] = assay: Antibacterial activity against methicillin-resistant Staphylococcus aureus USA400 assessed as inhibition of visible growth by broth microdilution method; format: functional
Staphylococcus aureus [6] = assay: Antibacterial activity against methicillin-resistant Staphylococcus aureus NRS119 assessed as inhibition of visible growth by broth microdilution method; format: functional
Staphylococcus aureus [7] = assay: Antibacterial activity against methicillin-resistant Staphylococcus aureus NRS108 assessed as inhibition of visible growth by broth microdilution method; format: functional
Staphylococcus aureus [8] = assay: Antibacterial activity against methicillin-resistant Staphylococcus aureus NRS107 assessed as inhibition of visible growth by broth microdilution method; format: functional
Staphylococcus aureus [9] = assay: Antibacterial activity against vancomycin-intermediate Staphylococcus aureus LIM 3 assessed as inhibition of visible growth by broth microdilution method; format: functional
Staphylococcus aureus [10] = assay: Antibacterial activity against vancomycin-intermediate Staphylococcus aureus HIP07256 assessed as inhibition of visible growth by broth microdilution method; format: functional
Staphylococcus aureus [11] = assay: Antibacterial activity against vancomycin-intermediate Staphylococcus aureus ATCC 700699 assessed as inhibition of visible growth by broth microdilution method; format: functional
HeLa = assay: Cytotoxicity against human HeLa cells assessed as cell viability at 11 ug/ml by MTS assay; format: cell-based
Staphylococcus aureus [12] = assay: Antibacterial activity against methicillin-resistant Staphylococcus aureus ATCC 43300 assessed as inhibition of visible growth by broth microdilution method; format: functional
Staphylococcus aureus [13] = assay: Bactericidal activity against methicillin-resistant Staphylococcus aureus USA300 assessed as time required to complete elimination of bacteria by 3-log10 by time-kill assay; format: functional
How it was run: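 Viable counts (CFU) followed over a 12-hour window; endpoint is a 3-log10 fall in CFU.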

Staphylococcus aureus [14] = assay: Antibacterial activity against vancomycin-resistant Staphylococcus aureus assessed as inhibition of visible growth by broth microdilution method; format: functional
Staphylococcus aureus [15] = assay: Antibacterial activity against methicillin-resistant Staphylococcus aureus USA1100 assessed as inhibition of visible growth by broth microdilution method; format: functional
Staphylococcus aureus [16] = assay: Antibacterial activity against methicillin-resistant Staphylococcus aureus USA1000 assessed as inhibition of visible growth by broth microdilution method; format: functional
Staphylococcus aureus [17] = assay: Antibacterial activity against methicillin-resistant Staphylococcus aureus USA300 assessed as inhibition of visible growth by broth microdilution method; format: functional
Staphylococcus aureus [18] = assay: Antibacterial activity against methicillin-resistant Staphylococcus aureus USA200 assessed as inhibition of visible growth by broth microdilution method; format: functional
Staphylococcus aureus [19] = assay: Antibacterial activity against methicillin-resistant Staphylococcus aureus USA100 assessed as inhibition of visible growth by broth microdilution method; format: functional

Row | Compound | MIC (Staphylococcus aureus [1]) | MIC (Staphylococcus aureus [2]) | MIC (Staphylococcus aureus [3]) | MIC (Staphylococcus aureus [4]) | MIC (Staphylococcus aureus [5]) | MIC (Staphylococcus aureus [6]) | MIC (Staphylococcus aureus [7]) | MIC (Staphylococcus aureus [8]) | MIC (Staphylococcus aureus [9]) | MIC (Staphylococcus aureus [10]) | MIC (Staphylococcus aureus [11]) | Activity (HeLa) | MIC (Staphylococcus aureus [12]) | Time (Staphylococcus aureus [13]) | MIC (Staphylococcus aureus [14]) | MIC (Staphylococcus aureus [15]) | MIC (Staphylococcus aureus [16]) | MIC (Staphylococcus aureus [17]) | MIC (Staphylococcus aureus [18]) | MIC (Staphylococcus aureus [19])
1 | CCCCCCCCCc1ccc(-c2nc(C)c(/C(C)=N/NC(=N)N)s2)cc1 | 1.8 µg/mL (≈ 4.5 µM) | 1.8 µg/mL (≈ 4.5 µM) | 3.7 µg/mL (≈ 9.26 µM) | 4.4 µg/mL (≈ 11 µM) | 4.4 µg/mL (≈ 11 µM) | 2.2 µg/mL (≈ 5.51 µM) | 4.4 µg/mL (≈ 11 µM) | 1.1 µg/mL (≈ 2.75 µM) | 1.1 µg/mL (≈ 2.75 µM) | 2.9 µg/mL (≈ 7.26 µM) | 1.1 µg/mL (≈ 2.75 µM) | Non-toxic | – | – | – | – | – | – | – | –
2 | CCCCCc1ccc(-c2nc(C)c(/C(C)=N/NC(=N)N)s2)cc1 | 0.7 µg/mL (≈ 2.04 µM) | 0.9 µg/mL (≈ 2.62 µM) | – | 1.1 µg/mL (≈ 3.2 µM) | 0.9 µg/mL (≈ 2.62 µM) | 0.9 µg/mL (≈ 2.62 µM) | 0.9 µg/mL (≈ 2.62 µM) | 0.5 µg/mL (≈ 1.46 µM) | – | 0.7 µg/mL (≈ 2.04 µM) | – | Non-toxic | 0.8 µg/mL (≈ 2.33 µM) | 2 h | – | – | – | – | – | –
3 | C/C(=N\NC(=N)N)c1sc(-c2ccc(-c3ccccc3)cc2)nc1C | 1.2 µg/mL (≈ 3.43 µM) | 0.8 µg/mL (≈ 2.29 µM) | 1.6 µg/mL (≈ 4.58 µM) | 1.4 µg/mL (≈ 4.01 µM) | 0.8 µg/mL (≈ 2.29 µM) | 0.6 µg/mL (≈ 1.72 µM) | 2 µg/mL (≈ 5.72 µM) | 1.2 µg/mL (≈ 3.43 µM) | 0.6 µg/mL (≈ 1.72 µM) | 0.5 µg/mL (≈ 1.43 µM) | 0.6 µg/mL (≈ 1.72 µM) | Non-toxic | 0.6 µg/mL (≈ 1.72 µM) | – | 0.6 µg/mL (≈ 1.72 µM) | 0.6 µg/mL (≈ 1.72 µM) | 0.8 µg/mL (≈ 2.29 µM) | 1 µg/mL (≈ 2.86 µM) | 0.6 µg/mL (≈ 1.72 µM) | 2 µg/mL (≈ 5.72 µM)
4 | C/C(=N\NC(=N)N)c1sc(-c2ccc(C3=CCCCC3)cc2)nc1C | 0.8 µg/mL (≈ 2.26 µM) | 1.2 µg/mL (≈ 3.39 µM) | 1 µg/mL (≈ 2.83 µM) | 0.8 µg/mL (≈ 2.26 µM) | – | 0.6 µg/mL (≈ 1.7 µM) | 1.7 µg/mL (≈ 4.81 µM) | 0.6 µg/mL (≈ 1.7 µM) | 0.8 µg/mL (≈ 2.26 µM) | 0.8 µg/mL (≈ 2.26 µM) | 0.5 µg/mL (≈ 1.41 µM) | Non-toxic | 1.2 µg/mL (≈ 3.39 µM) | – | 1.2 µg/mL (≈ 3.39 µM) | – | 0.8 µg/mL (≈ 2.26 µM) | 1.2 µg/mL (≈ 3.39 µM) | 1 µg/mL (≈ 2.83 µM) | 1 µg/mL (≈ 2.83 µM)
5 | C/C(=N\NC(=N)N)c1sc(-c2ccc(C3CCCCC3)cc2)nc1C | 0.7 µg/mL (≈ 1.97 µM) | 1.5 µg/mL (≈ 4.22 µM) | 0.9 µg/mL (≈ 2.53 µM) | 0.7 µg/mL (≈ 1.97 µM) | 0.7 µg/mL (≈ 1.97 µM) | 0.7 µg/mL (≈ 1.97 µM) | 1.5 µg/mL (≈ 4.22 µM) | 0.6 µg/mL (≈ 1.69 µM) | 0.5 µg/mL (≈ 1.41 µM) | 0.7 µg/mL (≈ 1.97 µM) | 0.7 µg/mL (≈ 1.97 µM) | Non-toxic | 1.5 µg/mL (≈ 4.22 µM) | 6 h | 1.5 µg/mL (≈ 4.22 µM) | 0.7 µg/mL (≈ 1.97 µM) | 0.9 µg/mL (≈ 2.53 µM) | 0.7 µg/mL (≈ 1.97 µM) | 1.2 µg/mL (≈ 3.38 µM) | 0.7 µg/mL (≈ 1.97 µM)
6 | C/C(=N\NC(=N)N)c1sc(-c2ccc(C(C)(C)C)cc2)nc1C | 1.3 µg/mL (≈ 3.95 µM) | – | 1.3 µg/mL (≈ 3.95 µM) | 2.6 µg/mL (≈ 7.89 µM) | 1.9 µg/mL (≈ 5.77 µM) | 1.9 µg/mL (≈ 5.77 µM) | 1.9 µg/mL (≈ 5.77 µM) | 1 µg/mL (≈ 3.04 µM) | 1.6 µg/mL (≈ 4.86 µM) | 1.9 µg/mL (≈ 5.77 µM) | 1.6 µg/mL (≈ 4.86 µM) | Non-toxic | 1.9 µg/mL (≈ 5.77 µM) | – | 1.6 µg/mL (≈ 4.86 µM) | 1.9 µg/mL (≈ 5.77 µM) | – | 1.3 µg/mL (≈ 3.95 µM) | 2.6 µg/mL (≈ 7.89 µM) | 1.3 µg/mL (≈ 3.95 µM)
